Experimental findings from ChEMBL document CHEMBL2331132, “Synthesis, evaluation and absolute configuration assignment of novel dihydropyrimidin-2-ones as picomolar sodium iodide symporter inhibitors” (Eur J Med Chem, 2013) are described below.

One data set has as its system FRTL-5. As to the kind of experiment: Cytotoxicity against rat FRTL5 cells at 1 uM after 24 hrs by MTT assay. As to conditions: frtl-5, 24 h. The data set is classed as cell-based. The method in brief: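 Rat FRTL5 thyroid cells at about 50% confluence, given a single compound concentration for 24 h. MTT added (1.2 mg/mL), then 3 h at 37 °C and absorbance read at 570 nm to score viability. Ouabain run as assay control at eight concentrations.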
Background: Tetrazolium dyes change colour on reduction, which living cells bring about.
`COc1ccc(COC(=O)C2=C(C)N(C)C(=O)N(C)C2c2ccco2)cc1OC` (configuration not stated): the Activity result is recorded as “Non-toxic”.
On to `CC1=C(C(=O)OCc2ccc3c(c2)OCO3)C(c2ccco2)NC(=O)N1` (configuration not stated), for which the Activity entry is “Non-toxic”.
Same read-out and setting: next, `CC1=C(C(=O)OCc2ccc3c(c2)OCO3)C(c2ccco2)NC(=O)N1C` (configuration not stated): “Non-toxic”; `CC1=C(C(=O)OCc2ccc3c(c2)OCO3)C(c2ccco2)N(C)C(=O)N1C` (configuration not stated): “Non-toxic”; `COc1ccc(COC(=O)C2=C(C)NC(=O)NC2c2ccco2)cc1` (configuration not stated): “Non-toxic”.
As for `COc1ccc(COC(=O)C2=C(C)N(C)C(=O)NC2c2ccco2)cc1` (configuration not stated), the Activity entry is recorded as “Non-toxic”.
Regarding `COc1ccc(COC(=O)C2=C(C)N(C)C(=O)N(C)C2c2ccco2)cc1` (configuration not stated), the Activity result is on record as “Non-toxic”.
Consider `COc1cccc(COC(=O)C2=C(C)NC(=O)NC2c2ccco2)c1` (configuration not stated), for which the Activity entry is given as “Non-toxic”.
With `COc1cccc(COC(=O)C2=C(C)N(C)C(=O)NC2c2ccco2)c1` (configuration not stated), the Activity entry is given as “Non-toxic”.
As for `COc1cccc(COC(=O)C2=C(C)N(C)C(=O)N(C)C2c2ccco2)c1` (configuration not stated), the Activity entry was “Non-toxic”.
On the same count and under the same terms, next, `COc1ccc(COC(=O)C2=C(C)NC(=O)NC2c2ccco2)cc1OC` (configuration not stated): “Non-toxic”; `COc1ccc(COC(=O)C2=C(C)N(C)C(=O)NC2c2ccco2)cc1OC` (configuration not stated): “Non-toxic”.

The next data set addresses T1, Sodium/iodide cotransporter (Rattus norvegicus, UniProt Q63008).
T1 sequence (Q63008 whole entry): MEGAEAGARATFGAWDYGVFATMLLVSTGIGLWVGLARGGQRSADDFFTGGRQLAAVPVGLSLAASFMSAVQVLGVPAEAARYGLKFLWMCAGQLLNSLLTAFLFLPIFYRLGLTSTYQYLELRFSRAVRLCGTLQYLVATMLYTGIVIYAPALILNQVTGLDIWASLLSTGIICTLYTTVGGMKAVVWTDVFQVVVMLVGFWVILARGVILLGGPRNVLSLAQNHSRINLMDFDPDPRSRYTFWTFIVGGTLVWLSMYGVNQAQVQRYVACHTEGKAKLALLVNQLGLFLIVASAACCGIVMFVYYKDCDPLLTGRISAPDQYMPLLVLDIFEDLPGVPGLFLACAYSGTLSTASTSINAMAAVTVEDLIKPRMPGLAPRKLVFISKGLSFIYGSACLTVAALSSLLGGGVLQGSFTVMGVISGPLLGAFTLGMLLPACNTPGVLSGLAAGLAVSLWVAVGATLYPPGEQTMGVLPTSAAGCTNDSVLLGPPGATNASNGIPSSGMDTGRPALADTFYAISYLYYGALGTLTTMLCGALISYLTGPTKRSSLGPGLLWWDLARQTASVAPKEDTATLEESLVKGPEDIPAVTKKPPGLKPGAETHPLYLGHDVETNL
As to the kind of experiment: inhibition of sodium iodide symporter in rat FRTL5 cells after 1 hr by arsenic/cerium titration assay. The data set is classed as cell-based, FRTL-5.
Settings: not given
The method in brief:
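Iodide entrapment measured in FRTL5 cells after 1 h incubation at 20 ± 1 °C. Supernatant removed, then cellular iodide read at once by a modified non-radioactive As/Ce Sandell–Kolthoff reaction against iodide standards. DMSO stocks 20 mM; NaClO₄ and a reference inhibitor on every plate as controls. Racemates tested. IC₅₀ from a four-parameter Hill fit, averaged over ≥2 independent experiments.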
`COc1ccc(COC(=O)C2=C(C)NC(=O)NC2c2ccccc2)cc1` (configuration not stated) displayed an IC50 of 89 nM. This counts as double-digit nanomolar.
For the molecule `COc1ccc(COC(=O)C2=C(C)N(C)C(=O)N(C)C2c2ccco2)cc1OC` (configuration not stated), the IC50 was 65 nM.
In turn, `COc1ccc(COC(=O)C2=C(C)NC(=O)N[C@@H]2c2ccccc2)cc1` showed a half-maximal inhibitory concentration (IC50) of 70 nM.
As to `COc1ccc(COC(=O)C2=C(C)NC(=O)N[C@H]2c2ccccc2)cc1`, the IC50 was 1500 nM.
As for `COc1ccc(COC(=O)C2=C(C)NC(=O)N[C@@H]2c2ccco2)cc1`, half-maximal inhibition (IC50) required 630 nM.
In turn, `COc1ccc(COC(=O)C2=C(C)NC(=O)N[C@H]2c2ccco2)cc1` yielded an IC50 of 14000 nM.
On the same count and under the same terms, next, `CC1=C(C(=O)OCc2ccc3c(c2)OCO3)[C@@H](c2ccco2)N(C)C(=O)N1C`: 0.7 nM; `CC1=C(C(=O)OCc2ccc3c(c2)OCO3)[C@H](c2ccco2)N(C)C(=O)N1C`: 630 nM.
Regarding `COc1ccc(COC(=O)C2=C(C)NC(=O)NC2c2ccco2)cc1OC` (configuration not stated), the IC50 is 400 nM. Compared with the last molecule, the IC50 is about 1.6-fold lower.
`COc1ccc(COC(=O)C2=C(C)N(C)C(=O)NC2c2ccco2)cc1OC` (configuration not stated) had an IC50 of 1000 nM.

For orientation: IC50 means the concentration that inhibits the measured activity by half. A low value points to higher potency.
